Measured values as given in ChEMBL document CHEMBL1125267, “Linear discriminant and multiple regression analyses of anticoccidial triazines” (1991).

Experiment: Minimum effective concentration (MEC) value was determined as a measure of anti-coccidial activity (MEC is expressed as mmol/kg of feed).
Format: functional
Method in brief: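 Dietary activity was graded by the lowest effective feed level, originally in ppm and converted to mmol/kg of feed. Where MEC was only bounded (>250 ppm or >500 ppm), it was assigned the next higher feed level.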

**Q.** Which MEC does the source give for `O=c1cnn(-c2ccc(S(=O)(=O)N3CCOCC3)c(Cl)c2)c(=O)[nH]1` here?
**A.** The MEC was 30 p.p.m.

**Q.** Which MEC does the source give for `Cc1cc(-n2ncc(=O)[nH]c2=O)cc(C)c1S(=O)(=O)N1CCOCC1` here?
**A.** Its MEC is 15 p.p.m.

**Q.** Which MEC does the source give for `O=c1cnn(-c2cc(Cl)c(S(=O)(=O)N3CCOCC3)c(Cl)c2)c(=O)[nH]1` here?
**A.** Its MEC is 30 p.p.m.

**Q.** For `O=c1cnn(-c2cccc(Cl)c2)c(=O)[nH]1`, which MEC is on record?
**A.** The MEC was 125 p.p.m.

**Q.** With `Cc1cc(C)cc(-n2ncc(=O)[nH]c2=O)c1` as the molecule, how does the MEC read?
**A.** The MEC was 30 p.p.m.

**Q.** With `Cc1cc(Cl)cc(-n2ncc(=O)[nH]c2=O)c1` as the molecule, how does the MEC read?
**A.** The MEC was 15 p.p.m.

**Q.** For `O=c1cnn(-c2ccc(S(=O)(=O)c3ccc(Cl)cc3)cc2)c(=O)[nH]1`, which MEC is on record?
**A.** Its MEC is 4 p.p.m.

**Q.** With `Cc1cc(-n2ncc(=O)[nH]c2=O)cc(Cl)c1Sc1ccc(Cl)cc1` as the molecule, how does the MEC read?
**A.** The MEC was 0.2 p.p.m.

**Q.** With `COc1c(Cl)cc(-n2ncc(=O)[nH]c2=O)cc1Cl` as the molecule, how does the MEC read?
**A.** Its MEC is 250 p.p.m.

**Q.** For `O=c1cnn(-c2cc(Cl)c(S(=O)(=O)c3ccc(Cl)cc3)c(Cl)c2)c(=O)[nH]1`, which MEC is on record?
**A.** Its MEC is 0.5 p.p.m.

**Q.** With `O=c1cnn(-c2cc(Cl)cc(Cl)c2)c(=O)[nH]1` as the molecule, how does the MEC read?
**A.** Its MEC is 4 p.p.m.

**Q.** With `O=c1cnn(-c2ccccc2)c(=O)[nH]1` as the molecule, how does the MEC read?
**A.** The MEC was 500 p.p.m.

**Q.** For `O=c1cnn(-c2ccc(Sc3ccc(Cl)cc3)c(Cl)c2)c(=O)[nH]1`, which MEC is on record?
**A.** Its MEC is 2 p.p.m.

**Q.** Which MEC does the source give for `O=c1cnn(-c2cc(Cl)c(Sc3ccc(Cl)cc3)c(Cl)c2)c(=O)[nH]1` here?
**A.** The MEC was 0.2 p.p.m.

**Q.** For `O=c1cnn(-c2ccc(S(=O)(=O)c3ccc(Br)cc3)cc2)c(=O)[nH]1`, which MEC is on record?
**A.** Its MEC is 8 p.p.m.

**Q.** Which MEC does the source give for `Cc1cc(-n2ncc(=O)[nH]c2=O)cc(C)c1S(=O)(=O)c1ccc(Cl)cc1` here?
**A.** The MEC was 1 p.p.m.

**Q.** Which MEC does the source give for `Cc1cc(-n2ncc(=O)[nH]c2=O)cc(C)c1[S+]([O-])c1ccc(Cl)cc1` (centres undefined) here?
**A.** The MEC was 1 p.p.m.

**Q.** Which MEC does the source give for `Cc1cc(-n2ncc(=O)[nH]c2=O)cc(Cl)c1S(=O)(=O)c1ccc(Cl)cc1` here?
**A.** Its MEC is 8 p.p.m.

**Q.** For `O=c1cnn(-c2ccc(S(=O)(=O)c3ccccc3)cc2)c(=O)[nH]1`, which MEC is on record?
**A.** Its MEC is 30 p.p.m.

**Q.** Which MEC does the source give for `O=C(c1ccc(Cl)cc1)c1c(Cl)cc(-n2ncc(=O)[nH]c2=O)cc1Cl` here?
**A.** The MEC was 0.5 p.p.m.

**Q.** With `CS(=O)(=O)c1ccc(-n2ncc(=O)[nH]c2=O)cc1` as the molecule, how does the MEC read?
**A.** The MEC was 500 p.p.m.

**Q.** For `O=c1cnn(-c2ccc([N+](=O)[O-])cc2)c(=O)[nH]1`, which MEC is on record?
**A.** Its MEC is 250 p.p.m.

**Q.** For `O=c1cnn(-c2ccc(Oc3ccccc3)cc2)c(=O)[nH]1`, which MEC is on record?
**A.** The MEC was 500 p.p.m.

**Q.** With `O=c1cnn(-c2ccc(Oc3ccc(I)cc3)c(Cl)c2)c(=O)[nH]1` as the molecule, how does the MEC read?
**A.** The MEC was 7.5 p.p.m.

**Q.** With `CSc1ccc(Oc2ccc(-n3ncc(=O)[nH]c3=O)cc2C)cc1` as the molecule, how does the MEC read?
**A.** The MEC was 2 p.p.m.

**Q.** Which MEC does the source give for `Cc1cc(-n2ncc(=O)[nH]c2=O)ccc1Oc1ccc(Br)cc1` here?
**A.** The MEC was 7.5 p.p.m.

**Q.** With `CSc1ccc(Oc2ccc(-n3ncc(=O)[nH]c3=O)cc2Cl)cc1` as the molecule, how does the MEC read?
**A.** The MEC was 3.8 p.p.m.

**Q.** Which MEC does the source give for `CC(=O)c1ccc(Sc2c(C)cc(-n3ncc(=O)[nH]c3=O)cc2Cl)cc1` here?
**A.** The MEC was 0.25 p.p.m.

**Q.** For `O=c1cnn(-c2ccc(Oc3ccc4cc(Br)ccc4c3)c(Cl)c2)c(=O)[nH]1`, which MEC is on record?
**A.** The MEC was 7.5 p.p.m.

**Q.** With `O=c1cnn(-c2ccc(Sc3ccc4ccccc4c3)c(Cl)c2)c(=O)[nH]1` as the molecule, how does the MEC read?
**A.** Its MEC is 125 p.p.m.

**Q.** Which MEC does the source give for `CSc1ccc(Oc2c(C)cc(-n3ncc(=O)[nH]c3=O)cc2C)cc1` here?
**A.** The MEC was 2 p.p.m.

**Q.** With `COc1cc(-n2ncc(=O)[nH]c2=O)cc(OC)c1OC` as the molecule, how does the MEC read?
**A.** The MEC was 1000 p.p.m.

**Q.** For `CC(=O)c1ccc(Oc2c(C)cc(-n3ncc(=O)[nH]c3=O)cc2Cl)cc1`, which MEC is on record?
**A.** Its MEC is 2 p.p.m.

**Q.** Which MEC does the source give for `Cc1cc(-n2ncc(=O)[nH]c2=O)ccc1Oc1ccc(Cl)cc1Cl` here?
**A.** Its MEC is 7.5 p.p.m.

**Q.** Which MEC does the source give for `Cc1cc(-n2ncc(=O)[nH]c2=O)ccc1Oc1ccc(Cl)cc1` here?
**A.** The MEC was 60 p.p.m.

**Q.** Which MEC does the source give for `O=c1cnn(-c2cccc(C(F)(F)F)c2)c(=O)[nH]1` here?
**A.** The MEC was 30 p.p.m.

**Q.** For `Cc1cc(-n2ncc(=O)[nH]c2=O)cc(Cl)c1Oc1ccc(Cl)cc1`, which MEC is on record?
**A.** The MEC was 3.8 p.p.m.

**Q.** With `CSc1ccc(Oc2c(C)cc(-n3ncc(=O)[nH]c3=O)cc2C)cc1C` as the molecule, how does the MEC read?
**A.** The MEC was 2 p.p.m.

**Q.** Which MEC does the source give for `Cc1cc(-n2ncc(=O)[nH]c2=O)ccc1Oc1ccc(S(C)(=O)=O)cc1` here?
**A.** Its MEC is 4 p.p.m.

**Q.** With `Cc1cc(-n2ncc(=O)[nH]c2=O)cc(Cl)c1Oc1ccc(C(C)O)cc1` (centres undefined) as the molecule, how does the MEC read?
**A.** Its MEC is 2 p.p.m.

**Q.** With `CCN(C)S(=O)(=O)c1ccc(Oc2c(C)cc(-n3ncc(=O)[nH]c3=O)cc2Cl)c(Cl)c1` as the molecule, how does the MEC read?
**A.** Its MEC is 3.8 p.p.m.

**Q.** For `Cc1cc(-n2ncc(=O)[nH]c2=O)cc(Cl)c1Oc1ccc(S(=O)(=O)NC2CC2)cc1Cl`, which MEC is on record?
**A.** Its MEC is 15 p.p.m.

**Q.** With `O=c1cnn(-c2cc(Cl)c(Cc3ccc(Cl)cc3)c(Cl)c2)c(=O)[nH]1` as the molecule, how does the MEC read?
**A.** Its MEC is 0.25 p.p.m.

**Q.** Which MEC does the source give for `O=c1cnn(-c2ccc(Oc3ccc(Cl)cc3Cl)c(Cl)c2)c(=O)[nH]1` here?
**A.** The MEC was 7.5 p.p.m.

**Q.** For `O=c1cnn(-c2ccc(F)c(C(F)(F)F)c2)c(=O)[nH]1`, which MEC is on record?
**A.** Its MEC is 15 p.p.m.

**Q.** With `N#Cc1cccc(-n2ncc(=O)[nH]c2=O)c1` as the molecule, how does the MEC read?
**A.** The MEC was 30 p.p.m.

**Q.** With `O=c1cnn(-c2ccc(Cc3ccc(Cl)cc3)c(Cl)c2)c(=O)[nH]1` as the molecule, how does the MEC read?
**A.** The MEC was 8 p.p.m.

**Q.** For `COc1cc(OC)cc(-n2ncc(=O)[nH]c2=O)c1`, which MEC is on record?
**A.** The MEC was 500 p.p.m.

**Q.** Which MEC does the source give for `O=c1cnn(-c2ccc(Br)c(C(F)(F)F)c2)c(=O)[nH]1` here?
**A.** The MEC was 15 p.p.m.

**Q.** For `O=c1cnn(-c2ccc(C(O)c3ccc(Cl)cc3)c(Cl)c2)c(=O)[nH]1` (centres undefined), which MEC is on record?
**A.** The MEC was 2 p.p.m.

**Q.** With `Cc1cc(-n2ncc(=O)[nH]c2=O)cc(C)c1C(=O)c1ccc(Cl)cc1` as the molecule, how does the MEC read?
**A.** Its MEC is 15 p.p.m.

**Q.** With `Cc1cc(-n2ncc(=O)[nH]c2=O)ccc1C(O)c1ccccc1` (centres undefined) as the molecule, how does the MEC read?
**A.** The MEC was 30 p.p.m.

**Q.** With `N#CC(c1ccc(Cl)cc1)c1c(Cl)cc(-n2ncc(=O)[nH]c2=O)cc1Cl` (centres undefined) [DICLAZURIL] as the molecule, how does the MEC read?
**A.** Its MEC is 0.1 p.p.m.

**Q.** Which MEC does the source give for `Cc1cc(-n2ncc(=O)[nH]c2=O)cc(C)c1Sc1ccc(Cl)cc1` [TIAZURIL] here?
**A.** The MEC was 0.5 p.p.m.
